Compounds with a hit are over-represented: about 2.3% of the library has one in this group of screens.
PLCb3 inh = inhibitors of human phospholipase C beta3; Purified PLC-beta3, fluorogenic substrate, fluorescence; inhibition, % at 12.2 µM; 370,000 compounds, 0.18% hits; in the data active = inhibition above about 11%;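 note: 0% = median of compound wells on plate and 100% = full blocker control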
TbMetRS inhib = Trypanosoma brucei MetRS inhibition. purified T. brucei MetRS, ATP depletion, Kinase-Glo luminescence. inhibition, % at 11.9 µM. 360,000 compounds, 0.4% hits;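 active = inhibition above a per-plate cutoff of the control wells' mean inhibition plus 3 SD, cut at about 5.5% in these data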;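 note: 0% = DMSO wells median and 100% = median of wells with control inhibitor compound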
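Test system – parasite MetRS enzyme · Reagent – substrates ATP, L-methionine and bulk Escherichia coli tRNA · Doses – 11.9 µM compound single dose, 0.9% DMSO · Times – 15 min enzyme-compound preincubation, 2 h reaction, 10 min detection, 25 °C · Signal – Kinase-Glo luminescence, ATP depletion format · Controls – DMSO-only wells as low control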
ADAM17 inh = inhibitors of human ADAM17 | 370,000 compounds, 0.83% hits | recombinant ADAM17, EDANS/DABCYL FRET peptide cleavage | P78536 | AID 720648 | inhibition, % at 6.95 µM;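 active = inhibition above the mean of compounds lying between control limits plus 3 SD, set per campaign, cut at about 8.5% in these data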;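 note: 0% = DMSO-only wells as the low control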
PLCg1 inh = inhibitors of human phospholipase C gamma1; P19174; purified PLC-gamma1, fluorogenic substrate, fluorescence; inhibition, % at 12.2 µM; 370,000 compounds, 0.84% hits; AID 720700; in the data active = inhibition above about 9.5%
Target sequence (P19174 whole entry, looked up): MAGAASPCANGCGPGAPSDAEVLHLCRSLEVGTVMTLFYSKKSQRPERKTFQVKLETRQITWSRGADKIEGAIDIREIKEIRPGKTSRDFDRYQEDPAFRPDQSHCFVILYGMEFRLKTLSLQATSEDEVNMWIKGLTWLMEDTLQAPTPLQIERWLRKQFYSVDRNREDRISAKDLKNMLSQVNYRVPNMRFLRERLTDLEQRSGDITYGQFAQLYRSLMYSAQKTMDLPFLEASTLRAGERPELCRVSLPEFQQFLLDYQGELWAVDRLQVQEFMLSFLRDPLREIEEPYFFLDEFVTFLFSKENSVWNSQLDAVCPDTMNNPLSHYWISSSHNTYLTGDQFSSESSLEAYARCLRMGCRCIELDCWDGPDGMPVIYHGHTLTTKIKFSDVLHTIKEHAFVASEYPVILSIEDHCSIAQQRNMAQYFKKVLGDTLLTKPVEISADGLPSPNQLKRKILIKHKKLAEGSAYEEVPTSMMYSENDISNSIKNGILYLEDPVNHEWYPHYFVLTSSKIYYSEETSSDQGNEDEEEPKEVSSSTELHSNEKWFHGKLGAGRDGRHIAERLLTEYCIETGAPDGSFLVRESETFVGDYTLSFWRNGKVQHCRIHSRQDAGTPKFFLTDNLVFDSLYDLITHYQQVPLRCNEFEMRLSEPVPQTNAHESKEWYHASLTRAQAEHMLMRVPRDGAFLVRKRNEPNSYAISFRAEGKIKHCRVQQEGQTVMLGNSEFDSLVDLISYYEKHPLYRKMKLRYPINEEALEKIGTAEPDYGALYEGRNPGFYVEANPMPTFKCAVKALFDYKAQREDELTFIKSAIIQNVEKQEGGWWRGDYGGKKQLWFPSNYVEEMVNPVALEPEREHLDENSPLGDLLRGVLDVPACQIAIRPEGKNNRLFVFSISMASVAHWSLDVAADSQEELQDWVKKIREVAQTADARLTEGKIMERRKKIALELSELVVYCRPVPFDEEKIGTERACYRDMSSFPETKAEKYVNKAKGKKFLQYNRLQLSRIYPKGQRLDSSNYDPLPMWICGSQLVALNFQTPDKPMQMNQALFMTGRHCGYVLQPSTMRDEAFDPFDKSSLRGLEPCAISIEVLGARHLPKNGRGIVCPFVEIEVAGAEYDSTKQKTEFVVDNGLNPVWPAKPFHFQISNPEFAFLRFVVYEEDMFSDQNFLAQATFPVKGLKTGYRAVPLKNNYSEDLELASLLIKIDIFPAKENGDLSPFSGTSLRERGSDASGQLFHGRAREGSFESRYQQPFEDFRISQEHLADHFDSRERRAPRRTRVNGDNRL
ADAM10 inh = ADAM10 inhibition, QFRET primary screen; O14672; recombinant ADAM10, EDANS/DABCYL FRET peptide cleavage, 3 h; inhibition, % at 7 µM; 370,000 compounds, 0.62% hits;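 active = inhibition above a per-campaign cutoff equal to the mean of compounds falling between control-based bounds plus 3 SD, cut at about 20% in these data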;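 note: 0% = DMSO wells while the 100% control is not disclosed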
ADAM10 confirm = human ADAM10 inhibition, confirmation; shares compounds with ADAM10 inh; ADAM10 QFRET peptide cleavage, EDANS fluorescence; inhibition, % at 6.95 µM; 2,100 compounds, 1% hits; AID 743208;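 active = inhibition above about 20% chosen separately for each screening run, limit read from the data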;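 note: 0% = DMSO wells and 100% = marimastat wells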
ADAM17 ctr = inhibits human ADAM17 in ADAM10 exosite counter-screen | shares compounds with ADAM10 inh | ADAM17 QFRET peptide cleavage, EDANS fluorescence | inhibition, % at 6.95 µM | 2,100 compounds, 0.5% hits;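 active = mean triplicate inhibition above the solvent-only control wells' mean plus 3 SD, cut at about 12% in these data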;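 note: 0% = DMSO wells and 100% = marimastat wells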
ADAM10 counter = inhibits human ADAM10 in ADAM17 exosite counter-screen; inhibition, % at 6.95 µM; shares compounds with ADAM17 inh; recombinant ADAM10, EDANS/DABCYL FRET peptide cleavage, 3 h; 2,900 compounds, 47% hits;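 active = mean inhibition over the triplicate runs exceeds the activity threshold set in the earlier primary screen, cut at about 20% in these data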;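 note: 0% = DMSO wells and 100% = marimastat wells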
ADAM17 confirm = confirmation of inhibitors of human ADAM17; recombinant ADAM17, EDANS/DABCYL QFRET peptide cleavage; shares compounds with ADAM17 inh; 2,900 compounds, 65% hits; inhibition, % at 6.95 µM;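 active = mean inhibition across replicates above the hit cutoff set in the primary screen, cut at about 8.5% in these data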;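 note: 0% = DMSO wells and 100% = marimastat wells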
* hit, by the source's call; / = no result given.

SMILES | PLCb3 inh | TbMetRS inhib | ADAM17 inh | PLCg1 inh | ADAM10 inh | ADAM10 confirm | ADAM17 ctr | ADAM10 counter | ADAM17 confirm
O=S1(=O)c2ccc(N3CCSCC3)cc2Oc2ccccc2CN1Cc1cn(Cc2cccc(C(F)(F)F)c2)nn1 | 0.7 | / | 3.4 | 0.6 | 14.8 | / | / | / | /
CC(C)C1C(=O)N(Cc2cn(CCC3OCCO3)nn2)CCS(=O)(=O)N1Cc1ccc(-c2ccccc2Cl)cc1 (configuration not stated) | 3.1 | -0.5 | 6.3 | -1.8 | 4.3 | / | / | / | /
CCOC(=O)c1sc(NC(=O)CN2C(=O)NC3(CC(C)CC(C)(C)C3)C2=O)cc1C (configuration not stated) | -1.1 | -0.3 | 12.6* | 4.0 | 24.2* | 0.9 | 0.7 | 17.6 | 13.6*
COc1ccccc1C(CC(=O)Nc1ccc(Cl)cc1)c1ccc(OC(C)C)cc1 (configuration not stated) | 0.7 | 0.5 | -2.1 | 1.2 | -2.7 | / | / | / | /
CCOC(=O)C1(Cc2ccc(Cl)cc2)CCN(C(=O)c2sc(C)nc2C)CC1 | -0.7 | -0.8 | -3.2 | 2.2 | 3.0 | / | / | / | /
Cc1cc(C)c(Nc2cc(S(=O)(=O)O)c(N)c3c2C(=O)c2ccccc2C3=O)c(C)c1 | 5.8 | -1.3 | 8.7* | 6.4 | 23.3* | 4.0 | -1.6 | 36.0* | 17.4*
O=C(Cc1ccccc1)N1O[C@H]2C=C[C@@H]1C2 | 1.3 | / | -3.8 | 0.4 | -6.6 | / | / | / | /
CCOc1cc(C(c2c(C)[nH][nH]c2=O)c2c(C)[nH][nH]c2=O)ccc1OCc1ccc([N+](=O)[O-])cc1 | 0.4 | 0.1 | 1.4 | 2.6 | 10.0 | / | / | / | /
Cc1cc(Cl)ccc1NC(=S)NCCc1ccc(Cl)cc1 | -2.8 | -1.2 | 9.8* | 7.4 | 25.4* | 3.3 | 0.5 | 16.9 | 8.4
OC(c1cccc(Cl)c1)c1ncc(-c2cccc(C(F)(F)F)c2)[nH]1 (configuration not stated) | 1.9 | 1.4 | 9.2* | 1.8 | 29.3* | 1.6 | 0.6 | 23.3* | 14.1*
O=C1CC(=O)N(CCc2ccccc2)C(=O)N1CCc1ccccc1 | -1.6 | -0.3 | 12.9* | 3.0 | 23.6* | 4.9 | 1.6 | 24.9* | 9.9*
COc1cccc(C(C)(O)c2nc(/C=C/c3ccccc3)cs2)c1 (configuration not stated) | -8.3 | -0.1 | 2.5 | -8.3 | 7.2 | / | / | / | /
O=C(Cc1ccc([N+](=O)[O-])cc1)Nc1ccc(Cl)cc1 | -2.9 | 2.5 | -1.8 | 0.5 | -3.5 | / | / | / | /
CN(c1ccccc1)S(=O)(=O)c1cccc(NC(=O)CSc2ncc(C(F)(F)F)cc2Cl)c1 | -3.9 | -1.3 | 10.0* | 2.1 | 19.8* | 10.2 | 3.5 | 26.5* | 10.3*
CC(=O)OC1[C@H](Oc2c(O)c(C)c3c4c2[C@@H](C)CC[C@@H]4[C@@H](C)C[C@@H]3C=C(C)C)OC[C@@H](O)[C@@H]1O (some centres not stated) | 3.5 | -0.4 | 4.5 | -2.1 | 6.3 | / | / | / | /
Cc1ccccc1-n1c(SCC(=O)N/N=C/c2c(C)nn(-c3ccccc3)c2C)nc2ccccc2c1=O | 1.8 | -0.8 | 10.9* | 3.6 | 21.5* | 7.5 | 1.9 | 33.4* | 15.8*
C[C@@H](O)[C@H]1O[C@]2(C)CCC[C@H]1O2 | 4.4 | 0.2 | -5.3 | 3.7 | 5.2 | / | / | / | /
CCOc1ccc(-c2nnc(NC(=O)COc3ccccc3F)o2)cc1 | -3.5 | -0.3 | -1.5 | -4.6 | -0.3 | / | / | / | /
CC(O/N=C/c1ccccc1OC(F)F)C(=O)Nc1cccc(S(=O)(=O)N2CCOCC2)c1 (configuration not stated) | -0.7 | -0.1 | 10.1* | 2.4 | 19.8* | 0.2 | 0.5 | 7.0 | 2.8
Cc1csc(SC(C)c2nc3scc(-c4ccccc4)c3c(=O)[nH]2)n1 (configuration not stated) | -11.2 | -0.2 | 1.2 | -3.3 | 0.8 | / | / | / | /
O=C(COC(=O)c1ccc(F)c(S(=O)(=O)N2CCOCC2)c1)Nc1ccc2[nH]c(=O)[nH]c2c1 | -4.2 | 0.0 | -3.5 | -4.4 | -17.8 | / | / | / | /
CC(C)(C)c1ccc(-c2nnc(SCC(=O)Nc3cccc4ccccc34)n2Cc2ccco2)cc1 | 2.1 | / | 9.2* | 5.2 | 19.8* | 6.2 | 2.0 | 35.8* | 16.9*
Cc1ccc(NC(=O)c2cccc(OCc3c(C)noc3C)c2)cc1S(=O)(=O)Nc1ccccc1Cl | -2.5 | -0.6 | 10.2* | 0.8 | 21.8* | 9.5 | 3.4 | 33.7* | 16.3*
CCOc1ccc(OCC)c(NC(=O)C2CCCN(S(=O)(=O)c3cccs3)C2)c1 (configuration not stated) | 5.4 | -0.8 | 11.8* | 7.2 | 28.4* | 0.0 | -0.8 | 1.0 | 0.1
CCCCOCCCNC(=O)C[C@@H]1C[C@@]2(C(=O)OC)CC(C)(C)CC=C2N(Cc2cccc3ccccc23)C1=O | -0.5 | -1.1 | 13.4* | 6.3 | 21.6* | 7.5 | 1.9 | 27.4* | 16.4*
SMILES | PLCb3 inh | TbMetRS inhib | ADAM17 inh | PLCg1 inh | ADAM10 inh | ADAM10 confirm | ADAM17 ctr | ADAM10 counter | ADAM17 confirm
CCOC(=O)C1(C)CCN1C(=O)c1cncc(Br)c1 (configuration not stated) | 4.3 | -0.1 | -0.6 | 3.0 | 0.0 | / | / | / | /
COc1ncccc1-c1ccc2nncn2c1 | -7.9 | 0.0 | 0.3 | -1.3 | -14.7 | / | / | / | /
COc1ccc(NC(=O)c2cc(S(=O)(=O)N(Cc3ccccc3)c3ccccc3)ccc2Cl)cn1 | -0.6 | 0.2 | 9.6* | 0.4 | 20.0* | 9.2 | 2.5 | 23.0* | 11.9*
CC(=O)Nc1ccccc1N(CC(O)Cn1c2ccccc2c2ccccc21)S(=O)(=O)c1ccc(C)cc1 (configuration not stated) | 1.6 | 0.3 | 12.9* | 2.5 | 24.9* | 10.1 | 3.6 | 37.7* | 23.3*
CCc1cccc(CC)c1NC(=O)COC(=O)CC1c2ccccc2CCN1S(=O)(=O)c1ccc(F)cc1 (configuration not stated) | 6.5 | -0.2 | 14.0* | 7.7 | 23.0* | 2.2 | 0.5 | 6.0 | 2.2
O=C(Cc1cccc2ccccc12)Nc1ccc(OC(F)F)c(Cl)c1 | 1.2 | 0.9 | 9.9* | 6.5 | 22.8* | 5.8 | 1.9 | 29.7* | 19.9*
COc1ccccc1-c1cnc(C(O)c2ccc(Cl)cc2C)[nH]1 (configuration not stated) | -3.6 | 0.8 | -4.4 | -0.4 | -6.8 | / | / | / | /
O=C(Cc1noc2ccccc12)Nc1ccc(Cl)cc1 | 3.5 | 1.6 | 1.1 | 3.2 | -1.9 | / | / | / | /
CN1CCCCC(NC(=O)c2cccc(F)c2)C1=O (configuration not stated) | 2.9 | / | -3.4 | -0.4 | -11.6 | / | / | / | /

Screening data as filed in PubChem BioAssay.
